How the values were obtained:
[1] = molecular target: T1, 5-hydroxytryptamine receptor 1A (Rattus norvegicus, UniProt P19327); assay: Displacement of [3H]-8-OH-DPAT from 5-HT1A receptor in Sprague-Dawley rat brain cortex after 30 mins liquid scintillation spectrometer; assay type: tissue-based, Cerebral cortex
T1 sequence (P19327 whole entry): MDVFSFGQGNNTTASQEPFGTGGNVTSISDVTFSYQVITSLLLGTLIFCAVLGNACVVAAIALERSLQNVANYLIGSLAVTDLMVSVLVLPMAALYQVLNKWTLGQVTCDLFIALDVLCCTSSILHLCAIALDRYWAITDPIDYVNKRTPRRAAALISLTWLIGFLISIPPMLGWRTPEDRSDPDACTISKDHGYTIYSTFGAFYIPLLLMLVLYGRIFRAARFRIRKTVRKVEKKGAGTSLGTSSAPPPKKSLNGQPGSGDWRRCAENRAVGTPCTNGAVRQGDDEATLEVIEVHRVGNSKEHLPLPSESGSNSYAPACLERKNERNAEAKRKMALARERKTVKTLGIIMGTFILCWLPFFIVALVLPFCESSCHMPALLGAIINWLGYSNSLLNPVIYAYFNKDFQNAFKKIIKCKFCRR
Outline: (§1)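 Radioligand competition binding. Compounds were dissolved in ethanol or in 5% DMSO, and blank runs checked 5% DMSO for interference with binding. Six test-compound concentrations, each in triplicate, gave IC50 values by curve fitting. Ki was calculated by Cheng–Prusoff, Ki = IC50/(1 + S/KD), where S is the hot-ligand concentration and KD came from Scatchard analysis for each labeled ligand.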

[2] = molecular target: 5-hydroxytryptamine receptor 2A (Rattus norvegicus, UniProt P14842); assay: Displacement of [3H]ketanserin hydrochloride from 5-HT2A receptor in Sprague-Dawley rat brain cortex after 15 mins; outline: as §1
[3] = molecular target: T2, 5-hydroxytryptamine receptor 2C (Rattus norvegicus, UniProt P08909); assay: Displacement of [3H]mesulergine from 5-HT2C receptor in Sprague-Dawley rat brain cortex after 15 mins; outline: as §1
T2 sequence (P08909 whole entry): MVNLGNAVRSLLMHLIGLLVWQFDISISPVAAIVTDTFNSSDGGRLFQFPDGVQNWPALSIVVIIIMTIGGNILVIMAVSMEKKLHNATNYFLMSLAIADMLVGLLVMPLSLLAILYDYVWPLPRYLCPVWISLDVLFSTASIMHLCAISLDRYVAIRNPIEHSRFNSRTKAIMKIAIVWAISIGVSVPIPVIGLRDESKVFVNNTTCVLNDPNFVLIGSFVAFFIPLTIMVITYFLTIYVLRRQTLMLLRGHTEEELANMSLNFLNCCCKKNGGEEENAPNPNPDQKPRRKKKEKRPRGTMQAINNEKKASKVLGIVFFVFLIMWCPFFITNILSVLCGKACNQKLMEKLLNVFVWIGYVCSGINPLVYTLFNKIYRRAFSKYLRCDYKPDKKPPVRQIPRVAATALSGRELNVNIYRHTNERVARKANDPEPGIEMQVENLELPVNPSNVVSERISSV

D(1A) dopamine receptor = D(1A) dopamine receptor (Rattus norvegicus, UniProt P18901); assay: Displacement of [3H]SCH-23390 from dopamine D1 receptor in rat striatum after 15 mins by liquid scintillation counting; outline: as §1
D(2) dopamine receptor = D(2) dopamine receptor (Rattus norvegicus, UniProt P61169); assay: Displacement of [3H]spiperone from dopamine D2 receptor in rat striatum after 15 mins by liquid scintillation counting; outline: as §1
[4] = molecular target: T3, Adrenergic receptor alpha-1 (Rattus norvegicus, UniProt P15823+P23944+P43140); assay: Displacement of [3H]prazosin from alpha1 adrenergic receptor in rat striatum after 30 mins by liquid scintillation counting; conditions: in the assay text read “rat brain cortex” for “rat striatum”; outline: as §1
T3 sequence (P15823 whole entry): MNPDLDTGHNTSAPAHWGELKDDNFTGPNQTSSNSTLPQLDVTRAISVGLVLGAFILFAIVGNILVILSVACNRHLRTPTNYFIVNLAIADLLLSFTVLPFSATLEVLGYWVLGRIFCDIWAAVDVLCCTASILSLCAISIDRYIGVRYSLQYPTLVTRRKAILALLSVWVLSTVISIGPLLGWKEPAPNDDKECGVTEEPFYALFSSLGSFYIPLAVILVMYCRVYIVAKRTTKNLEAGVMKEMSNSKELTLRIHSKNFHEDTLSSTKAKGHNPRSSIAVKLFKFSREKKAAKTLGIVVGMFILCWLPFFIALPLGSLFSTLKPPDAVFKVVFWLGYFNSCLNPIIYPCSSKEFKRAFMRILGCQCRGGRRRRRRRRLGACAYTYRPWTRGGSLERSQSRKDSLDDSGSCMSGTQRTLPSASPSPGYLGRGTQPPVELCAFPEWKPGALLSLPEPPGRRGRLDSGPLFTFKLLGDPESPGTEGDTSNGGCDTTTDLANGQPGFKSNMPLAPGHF
T3 sequence (P23944 whole entry): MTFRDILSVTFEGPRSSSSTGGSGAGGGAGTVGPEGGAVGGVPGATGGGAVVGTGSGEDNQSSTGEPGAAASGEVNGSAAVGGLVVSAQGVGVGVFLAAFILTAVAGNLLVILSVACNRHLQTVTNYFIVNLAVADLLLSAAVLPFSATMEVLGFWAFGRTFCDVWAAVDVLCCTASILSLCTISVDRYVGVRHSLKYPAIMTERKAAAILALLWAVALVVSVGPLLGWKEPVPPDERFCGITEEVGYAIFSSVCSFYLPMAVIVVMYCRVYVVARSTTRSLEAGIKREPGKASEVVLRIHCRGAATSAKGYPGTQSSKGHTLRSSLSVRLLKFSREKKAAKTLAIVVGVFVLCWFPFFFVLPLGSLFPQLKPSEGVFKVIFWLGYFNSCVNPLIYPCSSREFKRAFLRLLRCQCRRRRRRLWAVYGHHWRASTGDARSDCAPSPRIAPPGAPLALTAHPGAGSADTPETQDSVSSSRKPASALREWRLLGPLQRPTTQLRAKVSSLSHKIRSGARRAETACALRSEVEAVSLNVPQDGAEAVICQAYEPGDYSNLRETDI
T3 sequence (P43140 whole entry): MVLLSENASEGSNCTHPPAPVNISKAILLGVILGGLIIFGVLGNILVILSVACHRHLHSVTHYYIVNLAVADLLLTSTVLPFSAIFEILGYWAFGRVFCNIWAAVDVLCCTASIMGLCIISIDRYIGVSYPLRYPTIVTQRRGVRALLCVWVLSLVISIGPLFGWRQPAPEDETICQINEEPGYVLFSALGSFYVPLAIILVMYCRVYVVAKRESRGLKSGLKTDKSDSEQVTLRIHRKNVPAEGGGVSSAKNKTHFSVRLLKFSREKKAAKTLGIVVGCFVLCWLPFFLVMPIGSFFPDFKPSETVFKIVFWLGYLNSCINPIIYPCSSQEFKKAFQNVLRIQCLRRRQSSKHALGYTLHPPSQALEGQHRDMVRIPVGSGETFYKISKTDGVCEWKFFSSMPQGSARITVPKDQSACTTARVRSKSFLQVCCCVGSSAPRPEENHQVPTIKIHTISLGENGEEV

[5] = molecular target: T4, Adrenergic receptor alpha-2 (Rattus norvegicus, UniProt P22086+P19328+P22909); assay: Displacement of [3H]yohimbine from alpha 2 adrenergic receptor in rat brain cortex after 30 mins by liquid scintillation counting; assay type: tissue-based; outline: as §1
T4 sequence (P22086 whole entry): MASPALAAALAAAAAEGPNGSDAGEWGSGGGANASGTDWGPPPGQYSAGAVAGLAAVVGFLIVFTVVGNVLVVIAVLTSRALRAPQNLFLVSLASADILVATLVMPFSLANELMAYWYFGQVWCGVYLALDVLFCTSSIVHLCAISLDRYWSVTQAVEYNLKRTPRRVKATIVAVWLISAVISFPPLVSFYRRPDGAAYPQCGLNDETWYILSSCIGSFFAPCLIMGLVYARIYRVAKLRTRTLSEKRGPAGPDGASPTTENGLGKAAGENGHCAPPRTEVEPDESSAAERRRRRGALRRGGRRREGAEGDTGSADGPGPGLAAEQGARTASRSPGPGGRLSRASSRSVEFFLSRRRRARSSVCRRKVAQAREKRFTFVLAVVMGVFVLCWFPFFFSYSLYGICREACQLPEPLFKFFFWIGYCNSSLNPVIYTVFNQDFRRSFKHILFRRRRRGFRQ
T4 sequence (P19328 whole entry): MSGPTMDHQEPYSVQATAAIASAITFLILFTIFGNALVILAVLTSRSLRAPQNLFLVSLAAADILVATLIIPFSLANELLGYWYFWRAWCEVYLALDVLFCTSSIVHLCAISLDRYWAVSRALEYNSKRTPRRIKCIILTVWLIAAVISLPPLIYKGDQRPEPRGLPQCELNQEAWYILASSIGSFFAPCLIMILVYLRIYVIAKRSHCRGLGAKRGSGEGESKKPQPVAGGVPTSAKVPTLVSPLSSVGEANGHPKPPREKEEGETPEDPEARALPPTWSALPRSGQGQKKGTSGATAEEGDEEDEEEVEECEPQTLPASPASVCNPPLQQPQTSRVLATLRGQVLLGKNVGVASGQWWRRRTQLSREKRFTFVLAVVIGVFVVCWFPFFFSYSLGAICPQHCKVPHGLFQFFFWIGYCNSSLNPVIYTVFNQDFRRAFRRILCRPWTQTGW
T4 sequence (P22909 whole entry): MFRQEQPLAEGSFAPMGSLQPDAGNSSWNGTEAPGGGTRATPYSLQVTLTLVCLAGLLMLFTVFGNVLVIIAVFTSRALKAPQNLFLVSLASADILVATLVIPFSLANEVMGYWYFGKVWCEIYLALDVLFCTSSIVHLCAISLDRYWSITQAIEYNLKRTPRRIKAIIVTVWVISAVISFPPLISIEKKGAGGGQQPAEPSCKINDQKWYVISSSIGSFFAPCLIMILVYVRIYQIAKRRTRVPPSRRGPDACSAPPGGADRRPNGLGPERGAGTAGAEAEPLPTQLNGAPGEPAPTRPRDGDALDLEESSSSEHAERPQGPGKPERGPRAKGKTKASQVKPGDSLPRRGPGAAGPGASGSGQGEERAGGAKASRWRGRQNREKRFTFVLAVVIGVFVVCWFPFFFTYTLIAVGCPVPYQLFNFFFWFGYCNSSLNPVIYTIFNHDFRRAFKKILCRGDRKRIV

D(1A) dopamine receptor, sequence (P18901 whole entry): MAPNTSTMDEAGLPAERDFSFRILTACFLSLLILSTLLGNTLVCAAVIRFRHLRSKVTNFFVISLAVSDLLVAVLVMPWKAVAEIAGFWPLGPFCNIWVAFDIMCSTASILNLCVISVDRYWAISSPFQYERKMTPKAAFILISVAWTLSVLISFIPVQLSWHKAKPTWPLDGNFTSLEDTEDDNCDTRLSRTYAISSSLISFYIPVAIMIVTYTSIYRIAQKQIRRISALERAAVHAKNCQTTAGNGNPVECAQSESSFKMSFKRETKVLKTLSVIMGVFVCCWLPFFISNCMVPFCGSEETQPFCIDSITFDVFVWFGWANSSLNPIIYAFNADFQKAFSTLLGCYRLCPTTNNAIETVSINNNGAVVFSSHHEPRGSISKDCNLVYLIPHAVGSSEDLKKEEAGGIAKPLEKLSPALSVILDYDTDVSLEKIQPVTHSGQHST
5-hydroxytryptamine receptor 2A, sequence (P14842 whole entry): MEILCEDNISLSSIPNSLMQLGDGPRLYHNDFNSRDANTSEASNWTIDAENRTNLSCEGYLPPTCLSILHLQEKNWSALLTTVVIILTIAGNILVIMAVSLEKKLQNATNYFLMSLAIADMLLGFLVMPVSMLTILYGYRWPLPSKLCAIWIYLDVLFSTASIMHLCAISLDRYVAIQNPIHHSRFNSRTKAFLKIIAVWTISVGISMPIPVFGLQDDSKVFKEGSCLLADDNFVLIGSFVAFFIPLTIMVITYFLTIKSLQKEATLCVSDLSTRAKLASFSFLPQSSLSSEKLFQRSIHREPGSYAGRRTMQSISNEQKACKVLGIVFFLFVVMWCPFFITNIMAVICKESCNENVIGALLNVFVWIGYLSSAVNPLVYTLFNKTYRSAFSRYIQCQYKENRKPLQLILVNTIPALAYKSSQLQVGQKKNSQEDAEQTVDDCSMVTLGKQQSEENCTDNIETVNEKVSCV
D(2) dopamine receptor, sequence (P61169 whole entry): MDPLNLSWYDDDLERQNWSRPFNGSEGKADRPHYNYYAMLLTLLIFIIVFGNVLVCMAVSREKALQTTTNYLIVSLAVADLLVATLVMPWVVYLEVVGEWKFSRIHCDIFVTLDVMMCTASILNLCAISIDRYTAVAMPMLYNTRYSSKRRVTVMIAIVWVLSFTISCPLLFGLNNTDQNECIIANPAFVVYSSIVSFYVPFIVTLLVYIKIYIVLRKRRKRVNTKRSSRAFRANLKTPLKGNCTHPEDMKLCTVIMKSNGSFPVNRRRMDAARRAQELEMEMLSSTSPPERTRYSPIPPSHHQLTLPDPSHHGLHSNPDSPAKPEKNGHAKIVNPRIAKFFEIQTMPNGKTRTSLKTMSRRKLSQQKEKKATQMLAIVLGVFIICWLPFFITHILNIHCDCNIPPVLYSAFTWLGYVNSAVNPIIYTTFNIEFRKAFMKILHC

Row | SMILES | Ki [1] | Ki [2] | Ki [3] | Ki ([2]; read-out: Ki) [nM] | Ki ([1]; read-out: Ki) [nM] | Ki (D(1A) dopamine receptor) [nM] | Ki (D(2) dopamine receptor) [nM] | Ki [4] [nM] | Ki [5] [nM] | Ki ([3]; read-out: Ki) [nM]
1 | C=CCN1CCN(CCCN/C(=N\C#N)c2ccncc2)CC1 | Not Active | Not Active | Not Active | – | – | – | – | – | – | –
2 | COCCN1CCN(CCCN/C(=N\C#N)c2ccncc2)CC1 | Not Active | – | Not Active | > 10000 | – | – | – | – | – | –
3 | CCOCCN1CCN(CCCN/C(=N\C#N)c2ccncc2)CC1 | – | Not Active | Not Active | – | > 10000 | – | – | – | – | –
4 | N#C/N=C(\NCCCN1CCN(c2cccc(Cl)c2)CC1)c1ccncc1 | – | – | Not Active | > 10000 | 6.17 | 1630 | > 10000 | 912 | > 10000 | –
5 | N#C/N=C(\NCCCN1CCN(c2cccc(C(F)(F)F)c2)CC1)c1ccncc1 | – | – | Not Active | 32.1 | 141 | – | – | – | – | –
6 | N#C/N=C(\NCCCN1CCN(c2ncccn2)CC1)c1ccncc1 | – | Not Active | Not Active | – | 172 | – | – | – | – | –
7 | N#C/N=C(\NCCCN1CCN(c2ccccn2)CC1)c1ccncc1 | – | Not Active | Not Active | – | 0.038 | > 10000 | > 10000 | > 10000 | > 10000 | –
8 | COc1ccc(N2CCN(CCCN/C(=N\C#N)c3ccncc3)CC2)cc1 | – | – | Not Active | > 10000 | > 10000 | – | – | – | – | –
9 | CCOc1ccccc1N1CCN(CCCN/C(=N\C#N)c2ccncc2)CC1 | – | – | – | 1900 | 21.3 | > 10000 | > 10000 | 190 | 516 | 11.5
10 | N#C/N=C(\NCCCN1CCN(c2ccccc2C#N)CC1)c1ccncc1 | Not Active | – | Not Active | > 10000 | – | – | – | – | – | –
11 | Cc1cccc(N2CCN(CCCN/C(=N\C#N)c3ccncc3)CC2)c1C | – | – | Not Active | > 10000 | 101 | – | – | – | – | –
12 | N#C/N=C(\NCCCN1CCN(c2ccccc2Cl)CC1)c1ccncc1 | – | – | Not Active | > 10000 | 166 | – | – | – | – | –
13 | N#C/N=C(\NCCCN1CCN(Cc2ccc3c(c2)OCO3)CC1)c1ccncc1 | – | – | Not Active | > 10000 | > 10000 | – | – | – | – | –
14 | N#C/N=C(\NCCCN1CCN(C(=O)c2ccco2)CC1)c1ccncc1 | – | – | Not Active | > 10000 | > 10000 | – | – | – | – | –
15 | COc1ccccc1N1CCN(CCCN/C(=N\C#N)c2ccncc2)CC1 | – | – | Not Active | > 10000 | 1.47 | > 10000 | > 10000 | > 10000 | 2570 | –

From ChEMBL document CHEMBL1157888, “New 5-HT(1A) receptor ligands containing a N'-cyanoisonicotinamidine nucleus: synthesis and in vitro pharmacological evaluation” (Bioorg Med Chem Lett, 2010)
